Source: PubChem (Broad Institute)
CAL PDZ FP-1: inhibitors of human CAL PDZ peptide binding; purified CAL PDZ, TMR-peptide fluorescence polarization, 1 h; hit rate 0.92% among 300,000; Q9HD26; inhibition, % at 24.9 µM;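 active = mean inhibition of at least 30% with at least half of replicates also reaching 30%; inconclusive = no clear call, values can overlap the other calls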;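 note: 0% = DMSO neutral control and 100% = excess unlabeled competitor peptide PRC23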
DYRK1A inh: inhibitors of rat Dyrk1A kinase; AID 504441; ADP-Glo luminescence, NFATc1 peptide; hit rate 0.43% among 310,000; inhibition, % at 12.5 µM; Q63470; in the data active = inhibition above about 50%;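 note: plate controls were vehicle with enzyme for no effect and no enzyme for full effect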
Rtt109 HAT inh: C. albicans Rtt109 histone acetyltransferase inhibition; purified Rtt109/Vps75, ThioGlo CoA-SH fluorescence, 4 h; AID 540336; inhibition, % at 34.9 µM; hit rate 0.16% among 330,000;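 active = inhibition of at least 50% in every replicate; inconclusive = best replicate reaches 50% inhibition but some replicates fall short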
Target sequence (Q5AAJ8 whole entry, looked up): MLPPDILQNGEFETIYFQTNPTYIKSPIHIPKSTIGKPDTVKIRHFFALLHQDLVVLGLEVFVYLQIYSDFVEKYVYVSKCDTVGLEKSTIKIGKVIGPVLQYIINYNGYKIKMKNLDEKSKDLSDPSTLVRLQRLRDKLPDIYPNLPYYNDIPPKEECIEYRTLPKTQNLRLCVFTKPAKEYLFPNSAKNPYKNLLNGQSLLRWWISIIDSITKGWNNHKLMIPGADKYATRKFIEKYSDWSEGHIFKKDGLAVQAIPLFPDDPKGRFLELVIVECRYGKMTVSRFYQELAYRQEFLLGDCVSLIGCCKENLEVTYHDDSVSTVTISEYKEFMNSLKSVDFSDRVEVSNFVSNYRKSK
ALR inh: inhibitors of human sulfhydryl oxidase ALR. purified ALR, DTT oxidation, H2O2 HRP-luminol luminescence. inhibition, % (test concentration not listed). AID 485317. P55789. hit rate 3.8% among 290,000;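 active = mean replicate inhibition above about 79%, with every replicate also reaching it, limit read from the data; inconclusive = only one of the two criteria met; inactive = mean below limit and not every replicate reaching it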
Target sequence (P55789 whole entry, looked up): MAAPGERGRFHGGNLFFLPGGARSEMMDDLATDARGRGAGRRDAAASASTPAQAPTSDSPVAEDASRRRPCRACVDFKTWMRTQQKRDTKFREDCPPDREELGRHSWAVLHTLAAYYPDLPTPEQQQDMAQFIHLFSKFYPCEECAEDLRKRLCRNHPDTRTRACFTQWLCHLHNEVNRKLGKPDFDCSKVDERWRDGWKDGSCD
CAL PDZ FP-2: human CAL PDZ-peptide interaction inhibition | Q9HD26 | purified CAL PDZ, TMR-peptide fluorescence polarization, 1 h | inhibition, % at 20 µM | hit rate 0.02% among 330,000 | AID 504414;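 active = highest replicate inhibition of at least 40%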;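 note: plate controls were DMSO neutral control wells for no effect and unlabeled competitor peptide control wells for full effect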
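material = purified tagged CAL PDZ domain construct (CerCALP) | compound dosing = 20 µM, one dose | times = 1 h at RT | measured by = fluorescence polarization from S- and P-plane intensities, G-factor corrected | read-out = inhibition from polarization loss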
Dyrk1A artifact: counter-screen for Dyrk1A inhibitors: ADP-Glo luciferase artifacts | shares compounds with DYRK1A inh | AC50, µM (doses to about 12 µM), without a hit: at the top dose activity change, negative = inhibition | 1,300 tested, under 10 active | AID 588348 | ADP-Glo luciferase artifact assay, no Dyrk1A, luminescence;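 active = fitted half-maximal dose AC50 no more than ten times the top valid tested dose, with luminescence dropping as dose rises; inconclusive = poor fit, or flat fit with 30 to 70% inhibition; inactive = the rest, signal increases included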
Numbers without * were called inactive; ? = inconclusive; . = no result given. An excerpt weighted towards active compounds, which were near 4.3% of everything screened.

SMILES	CAL PDZ FP-1	DYRK1A inh	Rtt109 HAT inh	ALR inh	CAL PDZ FP-2	Dyrk1A artifact
O=C(NNC1=C(C(=O)C(F)(F)F)CCC1)c1ccccc1O	-1	56*	6	87*	0	10%
O=C(Nc1ccc2cn[nH]c2c1)c1c(Cl)cccc1Cl	-3	51*	1	-11	-1	10%
Cc1ccc(N2CN=c3s/c(=C\c4ccccn4)c(=O)n3C2)cc1	-6	52*	1	-2	-1	6%
CC(Nc1nc(-c2cccnc2)nc2ccccc12)c1ccc(F)cc1 (stereo not drawn)	-7	62*	29	2	-3	10%
Cc1cc(-c2ccc(C(=O)O)s2)cnc1N	-1	65*	-23	-2	-2	9%
COc1ccc(O)c(/C=N/N2CCCCC2)c1	5	13	-1	13	-1	.
O=C(Nc1ccc(Cl)cc1)c1csc(-c2ccncc2)n1	5	51*	12	0	-2	11%
Nc1nc(CN2CCN(Cc3ccccc3)CC2)nc(Nc2ccccc2)n1	.	5	-4	-1	0	.
O=c1nc2n(c3sc4c(c13)CCCC4)C(CBr)CS2 (stereo not drawn)	7	51*	-1	86*	0	7%
Cc1cc(C(=O)CSc2nn(-c3ccccc3)c(=S)s2)c(C)n1Cc1ccco1	1	57*	.	-6	-1	5%
CC(Sc1ncc(C(F)(F)F)cc1Cl)C(=O)NCC1CCCO1 (stereo not drawn)	3	3	4	-1	0	.
CN1CCN(CCCNc2nc3ccccc3c3nc(-c4ccccc4)nn23)CC1	8	1	3	.	-5	.
CCOC(=O)/C(=C\c1ccc(OC(F)F)cc1)C1=Nn2c(nnc2-c2ccc(Cl)cc2)SC1	-1	-3	19	-1	-1	.
Cc1nc2c(ccc3nc(NC(=O)Cc4ccccc4)sc32)s1	.	68*	13	5	-6	6%
Cc1cc(C)cc(NC(=O)CSc2cc(C(=O)c3nccn3C)c3ccccc3n2)c1	-8	-8	-3	-1	-3	.
COCCNC(=O)c1ccc2c(c1)nc(C)n2-c1cccc(F)c1	-1	68*	20	-3	1	7%
Cc1ccc(CCNC(=O)C2CCN(S(=O)(=O)c3cccc4nonc34)CC2)cc1	0	57*	14	-4	1	11%
CCOC(=O)C1CCN(C(=O)C2CCN(S(=O)(=O)N3CCC4(CC3)OCCO4)CC2)CC1	-2	-3	-10	-1	-2	.
Oc1cccc(NC(=S)N=Nc2c(O)[nH]c3ccccc23)c1	-8	51*	21	99*	-1	12%
COc1ccc(NC(=S)N2CCC(C(=O)c3ccc(OC)cc3)CC2)cc1	.	-4	-3	1	0	.
O=c1oc2c(-c3cccc(F)c3)cc(O)cc2s1	4	65*	20	41	-1	10%
Fc1ccc(CO/N=C2\CCCc3nonc32)cc1	7	-7	7	-5	-1	.
Cc1cc(C)nc(Nc2nc(-c3ccccc3)cs2)n1	-4	-5	-18	.	2	.
COc1ccc(-c2cnnc(N/N=C/c3ccc(O)c(O)c3)n2)cc1	-3	68*	4	.	1	8%
CCOC(=O)c1ccc(NC(=O)C2CC3CCC2C3)cc1 (stereo not drawn)	.	.	.	-2	.	.
SMILES	CAL PDZ FP-1	DYRK1A inh	Rtt109 HAT inh	ALR inh	CAL PDZ FP-2	Dyrk1A artifact
c1ccc2c3c([nH]c2c1)-c1[nH]ncc1CC3	-5	56*	13	98*	-2	10%
Cc1cc2nncn2c2ccccc12	0	57*	-2	-8	-2	9%
CN(CC(=O)N1CCN(c2ccccc2F)CC1)S(=O)(=O)c1cnc[nH]1	-1	6	-7	0	-3	.
Oc1ccc(/C=N/Nc2ccc(C(F)(F)F)cn2)c(O)c1	5	61*	-3	22	-2	9%
COc1cc(C)c(/C=C(\C#N)C(=O)Nc2cccc(C)c2)cc1C(C)C	6	-5	8	-3	0	.
O=C(Nc1ccc(F)cc1)C(=O)c1c(O)[nH]c2ccc([N+](=O)[O-])cc12	6	57*	-1	-3	0	7%
COCCCN(C(C)=O)c1nc(-c2ccc(OC)cc2)cs1	.	76*	14	-13	-1	7%
Cc1ccnc(Nc2nc(-c3ccc(O)c(O)c3)cs2)c1	4	54*	-2	98*	2	6%
NN/C(=C\[N+](=O)[O-])Nc1ccc(Cl)cc1	-2	-4	.	46	-2	.
CCn1c(SCC(=O)NCc2ccccc2)nnc1C(CO)NC(=O)c1ccccc1 (stereo not drawn)	.	-14	-11	-4	-1	.
Cc1nc(NC(=O)c2ccccc2)sc1-c1csc(N)n1	-3	60*	-6	-7	0	8%
Cc1ccc2c(c1)N(CC(=O)NC1CCCCC1)C(=O)c1cccnc1O2	.	58*	-8	.	0	6%
Cc1cc(Cl)ccc1OCC(=O)NCCOC(=O)Nc1sc(=S)n(C)c1C	-3	3	-2	14	-1	.
O=c1cc[nH]c2c1ccc1cccnc12	-2	81*	3	4	0	10%
O=C(O)/C=C/c1cn(Cc2ccccc2)nc1-c1ccccc1	0	-2	7	3	-1	.
Clc1ccc2[nH]c3c(c2c1)CCc1cn[nH]c1-3	-3	51*	37	99*	-1	7%
CN(CC(=O)Nc1ccccc1Br)C(=O)c1ccccc1OCc1ccc(Cl)cc1	-1	0	-9	.	-2	.
COc1cc(C2Nc3ccccc3NC3=C2C(=O)CC(C)(C)C3)cc(OC)c1OC(C)=O (stereo not drawn)	1	-6	3	59	0	.
Cc1cccc(Cl)c1OCCCCn1ccnc1	.	56*	35	-3	-2	11%
COc1cccc(/C=C2\Oc3ccc(O)cc3C2=O)c1O	-4	50*	5	27	2	-2%
COc1ccccc1N(C(=O)c1ccco1)C(C(=O)NC1CCCCC1)c1cc(OC)c(OC)c(OC)c1 (stereo not drawn)	0	-1	-3	-7	-1	.
Cc1nnc2c3ccccc3c(-c3cccs3)nn12	3	60*	-21	.	0	7%
N#CCSc1nc(Nc2ccc3c(c2)OCO3)c2ccccc2n1	.	60*	-11	0	-6	7%
CCCN1CCN(c2ncnc3scc(C4COc5ccccc5O4)c23)CC1 (stereo not drawn)	5	57*	3	1	0	9%
CCN1CCn2c3c(c4cc(Cl)ccc42)CCCC31 (stereo not drawn)	.	-5	10	51	1	.
Cc1ccc(S(=O)(=O)NC(=O)C2CCCCC2)cc1	-3	3	-6	0	0	.
